# Assay outcomes as filed in PubChem.
# An excerpt weighted towards active compounds, which were near 2.5% of everything screened.
# UCH37 inh: inhibitors of human deubiquitinating enzyme UCH37. Q9Y5K5. purified proteasome/UCH37, Ub-AMC cleavage fluorescence. inhibition, % (test concentration not listed). 330,000 compounds, 0.33% hits;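 active = mean inhibition over replicate wells above about 20%, limit read from the data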;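 note: 0% = compound-free wells with enzyme and 100% = wells lacking proteasome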
# Target sequence (Q9Y5K5 whole entry, looked up): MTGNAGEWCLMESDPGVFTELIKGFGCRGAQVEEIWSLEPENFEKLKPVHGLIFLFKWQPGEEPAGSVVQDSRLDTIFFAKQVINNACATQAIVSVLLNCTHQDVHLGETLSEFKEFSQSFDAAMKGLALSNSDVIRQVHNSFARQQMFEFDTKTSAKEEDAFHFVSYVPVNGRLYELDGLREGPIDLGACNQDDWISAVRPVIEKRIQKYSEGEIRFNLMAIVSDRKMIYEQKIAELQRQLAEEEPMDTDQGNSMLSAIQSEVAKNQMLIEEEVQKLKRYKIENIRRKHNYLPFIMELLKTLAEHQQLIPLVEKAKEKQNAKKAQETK
#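 Material: Human UCH37 enzyme supplied as purified proteasome complex | Schedule: 30 min compound-proteasome preincubation then 25 min substrate reaction, room temperature | Detection: AMC fluorescence from Ub-AMC cleavage, excitation 355 nm, emission 460 nm | Benchmarks: Wells without proteasome as full block, compound-free enzyme plus substrate as uninhibited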
# Rce1 inh: yeast Ras-converting enzyme inhibition. Q03530. yeast membranes, quenched prenylated peptide cleavage fluorescence. calls only. 290,000 compounds, 0.27% hits;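 active = fall in fluorescence gain of 50% or more versus controls, with final raw signal at or below 3038400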;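 note: plate controls were neutral control wells for no effect and wells lacking membranes for full effect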
# Target sequence (Q03530 whole entry, looked up): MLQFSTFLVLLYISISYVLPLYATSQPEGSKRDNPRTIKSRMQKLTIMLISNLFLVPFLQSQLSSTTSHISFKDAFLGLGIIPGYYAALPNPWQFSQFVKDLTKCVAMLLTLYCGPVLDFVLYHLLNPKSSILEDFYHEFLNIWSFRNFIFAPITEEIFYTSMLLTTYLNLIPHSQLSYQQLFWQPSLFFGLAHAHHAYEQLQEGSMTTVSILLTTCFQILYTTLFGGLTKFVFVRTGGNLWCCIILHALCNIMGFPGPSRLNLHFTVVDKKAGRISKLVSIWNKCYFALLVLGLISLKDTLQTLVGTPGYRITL
# T cell HTS: T cell immune modulators affecting CD8 T cell-vesicle binding. 330,000 compounds, 0.068% hits. AID 2052. response (vesicle binding), % at 7 µM. 2C CD8+ T cell-vesicle binding, flow cytometry; hits give low values;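 active = response, share of CD8 T cells binding vesicles, and their 90th percentile fluorescence all below set limits, cut at about 80% in these data, passing the limit was not always enough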;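 note: values below 100% mean blocked vesicle binding to the CD8+ T cells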
#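 Benchmarks: naked versus QL9-loaded vesicles / Assay system: purified 2C TCR transgenic mouse naive CD8+ T cells / Technique: high-throughput flow cytometry with anti-B7-1 and anti-CD8 staining / Timing: Cell–vesicle co-incubation 1.5 h at 37 °C, staining 20 min on ice / Read-out: percent CD8+ FL2 mean versus row control / Probe or stimulus: QL9-loaded Drosophila micro-vesicles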
# MEKK2mut PB1 HTS: signal of MEK5 binding to mutant human MEKK2 PB1 domain. percent response, % at 10 µM. 290,000 compounds, 0.35% hits. AID 1530. bead flow cytometry, Alexa488-MEK5 binding to MEKK2 mutant; in the data active = percent response above about 24%, passing the limit was not always enough
# MEKK2wt PB1 HTS: raises or lowers MEK5 binding to wildtype human MEKK2 PB1 domain. Q9Y2U5. binding response (% of control), % at 10 µM. bead flow cytometry, Alexa488-MEK5 binding to MEKK2 WT; actives lie on both sides. AID 1531. 290,000 compounds, 1.1% hits; in the data active = binding response below about 67% or above about 130%
# MEKK3 PB1 HTS: raises or lowers MEK5 binding to the human MEKK3 PB1 domain. Q99759. binding response (% of control), % at 10 µM. bead-based flow cytometry, Alexa488-MEK5 binding to MEKK3; actives lie on both sides; 0 = blocked by unlabeled MEK5, 100 = vehicle. 290,000 compounds, 1.4% hits;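 active = binding response more than 3 SD above or below the average of its plate-row segment, actives on both sides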;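 note: Alexa488 bead fluorescence after subtracting the streptavidin-only scavenger bead signal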
# MEKK2wt confirm: raises or lowers MEK5 binding to wildtype human MEKK2, retest; shares compounds with MEKK3 PB1 HTS; 5,900 compounds, 2.4% hits; binding response (% of control), % at 10 µM; bead flow cytometry, Alexa488-MEK5 binding to MEKK2 WT; actives lie on both sides; AID 1892; in the data active = binding response below about 16% or above about 210%; inactive = in between
# MEKK2mut confirm: signal of MEK5 binding to mutant human MEKK2, retest. 5,900 compounds, 2% hits. shares compounds with MEKK3 PB1 HTS. AID 1893. bead flow cytometry, Alexa488-MEK5 binding to MEKK2 mutant. percent response, % at 10 µM; in the data active = percent response mostly above about 71%, no sharp cut-off; inactive = mostly below about 38%;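 note: higher means compound restores mutant binding toward wildtype level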
# MEKK3 confirm: confirmation of inhibitors of MEK5 binding to human MEKK3; binding response (% of control), % at 10 µM; shares compounds with MEKK3 PB1 HTS; 5,900 compounds, 1.8% hits; AID 1894; bead flow cytometry, Alexa488-MEK5 binding to MEKK3; hits give low values;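 active = binding response below 72% of control, or above a set upper limit, though filed actives all read lower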;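 note: 100% = DMSO only wells and 0% = binding blocked by excess unlabeled MEK5; lower values mean stronger disruption of MEK5 binding to MEKK3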
# * = called active by the depositor; i = inactive; · = not tested or not shown; + = active, no number; [ ] = dose if it differs, or a comment.
SMILES,UCH37 inh,Rce1 inh,T cell HTS,MEKK2mut PB1 HTS,MEKK2wt PB1 HTS,MEKK3 PB1 HTS,MEKK2wt confirm,MEKK2mut confirm,MEKK3 confirm
O=C(O)/C=C/C(=O)OC1CC2CCC1C2 (stereo not drawn),1.4,i,147.1,29.0,117.0,134.0*,105.0,8.0,105.0
CC(=NNc1nc(C)cc(-c2ccccc2)n1)c1ccccc1,3.2,·,·,·,·,·,·,·,·
O=C(O)c1ccc(NN=Cc2ccc(-c3ccccc3)cc2)cc1,-23.3,·,·,·,·,·,·,·,·
CC(=NNC(=O)c1ccc(NS(=O)(=O)c2cccs2)cc1)c1cccs1,10.8,·,·,·,·,·,·,·,·
Cc1csc2c(NCCCN3CCOCC3)ncnc12,3.4,i,286.8,27.0,136.0,137.0*,104.0,3.0,104.0
CCOC(=O)C1CCN(C(=O)C2CCN(c3nnc(-n4cccc4)s3)CC2)CC1,-2.2,i,477.7,-1.0,102.0,100.0,·,·,·
Cc1cccc(Cc2c(C)nc3nc(SCC(=O)NCc4ccco4)nn3c2C)c1,1.1,i,81.2,7.0,122.0,126.0*,102.0,-1.0,101.0
CCCCn1c(N=Cc2ccc3c(c2)OCO3)nc2ccccc21,-2.4,·,·,·,·,·,·,·,·
CCCOc1ccc(-c2c(C(=O)NN=C(C)c3ccco3)nnn2-c2nonc2N)cc1,-11.1,·,·,·,·,·,·,·,·
CC(=NNC(=S)NCc1ccccc1)c1ccc(C#N)cc1,2.2,·,·,·,·,·,·,·,·
CC1(C)CC(=O)C2=C(C1)OC(N)=C([N+](=O)[O-])C2c1ccc(F)cc1 (stereo not drawn),8.4,·,347.8,27.0,137.0,137.0*,106.0,3.0,102.0
CN1CCN(c2ccc(Cl)cc2NC(=O)c2ccc(S(=O)(=O)N(C)C)cc2)CC1,0.3,i,199.8,15.0,136.0*,109.0,114.0,10.0,100.0
FC(F)(F)c1cccc(-n2cccc2C=Nn2cnnc2)c1,5.7,·,·,·,·,·,·,·,·
Cc1csc(SCC(=O)NCc2ccccc2)n1,0.3,i,329.8,-1.0,102.0,101.0,·,·,·
O=C1/C(=C/c2cccs2)N=C(c2cccs2)N1Nc1ccccc1,2.9,i,211.1,-16.0,57.0*[inhibitor],88.0,78.0,-8.0,103.0
CCc1nc2ccc(C(=O)NCCCN3CCN(c4ccccc4F)CC3)cc2nc1CC,1.3,i,190.1,19.0,137.0*,107.0,145.0,31.0,104.0
Cc1ccsc1C=Nn1c(-c2ccccc2)n[nH]c1=S,1.0,·,·,·,·,·,·,·,·
O=C(NCCCN1CCOCC1)C(=O)NN=Cc1c(Cl)cccc1Cl,3.7,·,·,·,·,·,·,·,·
COc1ccc2nc(C=NNC(=O)[C@@H]3CCCN3C(=O)OC(C)(C)C)ccc2c1,-405.4,·,·,·,·,·,·,·,·
COc1ccc(OC)c(S(=O)(=O)n2nc(C)cc2C)c1,1.2,·,140.1,7.0,125.0,135.0*,95.0,-1.0,101.0
N#C/C(=N\Nc1ccccc1)C(=N)N1CCOCC1,·,i,0.0,0.0,105.0,130.0*,97.0,-2.0,95.0
CCc1ccc(Nc2n[n+](-c3ccccc3)c(-c3ccc(OCc4ccccc4)cc3)s2)cc1,5.3,i,374.8,107.0*,220.0*,111.0,209.0*,82.0*,114.0
Cc1nnc(NN)n(N)c1=O,4.5,i,517.2,4.0,100.0,105.0,·,·,·
OCCN1CCN(CC/C=C2/c3ccccc3Sc3ccc(Cl)cc32)CC1,3.6,·,525.7,·,·,·,·,·,·
CS(=O)(=O)NN1C(=O)c2ccccc2NC1c1ccccc1F (stereo not drawn),-227.0,i,343.0,-1.0,94.0,90.0,·,·,·
SMILES,UCH37 inh,Rce1 inh,T cell HTS,MEKK2mut PB1 HTS,MEKK2wt PB1 HTS,MEKK3 PB1 HTS,MEKK2wt confirm,MEKK2mut confirm,MEKK3 confirm
CC(/C=C/c1ccccc1)=NNC(=O)CCC(=O)Nc1ccccc1C,3.3,·,·,·,·,·,·,·,·
COc1ccc(C)cc1Nc1n[n+](-c2ccccc2)c(-c2ccc(OC)c(OC)c2OC)s1,5.7,i,295.9,12.0,149.0*,94.0,144.0,26.0,106.0
O=[N+]([O-])c1ccc(C=NNc2nc(N3CCOCC3)nc(N3CCOCC3)n2)cc1,6.7,·,·,·,·,·,·,·,·
CC(C)=CCC/C(C)=C/C=NNC(=O)c1ccc([N+](=O)[O-])cc1,1.9,·,·,·,·,·,·,·,·
Cc1c(C(=O)Nc2ccc(Oc3ccccc3)cc2)sc2nc3n(c(=O)c12)CCC3,2.6,i,159.2,-10.0,87.0,77.0*[inhibitor],99.0,-7.0,100.0
Cc1c(-c2ccccc2)[n+](=O)c(-c2ccc(Br)cc2)c(C)n1[O-],5.2,i,420.0,-5.0,90.0,91.0,·,·,·
Cc1ccc(NC(=O)CSc2nnc(-c3cccnc3)s2)cc1,0.7,i,174.4,2.0,103.0,8.0*[inhibitor],103.0,-1.0,105.0
C(=NNc1ncnc2sc3c(c12)CCC3)c1cccs1,4.1,·,·,·,·,·,·,·,·
COc1ccc2c(c1)CCC2=NOC(=O)c1ccccc1OC,0.3,·,·,·,·,·,·,·,·
CC(=NN1CCN(C2c3ccccc3-c3ccccc32)CC1)c1ccncc1,1.7,·,·,·,·,·,·,·,·
COc1ccc(/C=C/C(=O)NCCCN2CCCCCC2)cc1,3.7,i,687.0,28.0*,155.0*,105.0,155.0,27.0,107.0
COc1cccc(C2=NO[C@@H]3C(=O)N(c4ccc5c(c4)OCCO5)C(=O)[C@H]23)c1OC,1.8,i,223.5,0.0,98.0,99.0,·,·,·
Cc1ccc(N(C)N=Cc2ccc(Cl)cc2Cl)nn1,-63.3,·,·,·,·,·,·,·,·
c1ccc(-n2nnc3c(N4CCOCC4)ncnc32)cc1,0.4,i,374.7,-5.0,79.0,74.0*[inhibitor],100.0,3.0,103.0
Cc1cc(C)c2ccc(=O)n(CC(=O)NN=Cc3ccccc3Cl)c2n1,4.1,·,·,·,·,·,·,·,·
NS(=O)(=O)c1ccc(CCNCc2cc(Cl)ccc2OCc2ccccc2)cc1,3.3,i,173.4,6.0,144.0*,108.0,135.0,20.0,106.0
CC(=NNS(=O)(=O)c1ccc([N+](=O)[O-])cc1)c1cccs1,10.1,·,·,·,·,·,·,·,·
COc1ccccc1CNC(=O)CSc1ccccc1,-0.5,i,327.1,-2.0,95.0,97.0,·,·,·
COc1ccc(C2c3c(ncn(CCN4CCOCC4)c3=N)Oc3ccc4ccccc4c32)cc1 (stereo not drawn),5.6,+,287.2,7.0,165.0*,102.0,127.0,23.0,103.0
COc1ccc(/C=N/S(=O)(=O)CCc2ccccc2)c(OC)c1,·,i,277.3,-1.0,96.0,69.0*[inhibitor],104.0,4.0,106.0
